Bioassay records as filed in PubChem BioAssay.
In the library only some 2.3% were active in any assay of this set; here they are far more common.
TRPC4 inh: inhibitors of mouse TRPC4 channel; hit rate 0.39% among 300,000; AID 2247; B-score at 10 µM; HEK293 TRPC4beta/mu-opioid, DAMGO-evoked Fluo4 calcium flux; active compounds read low; Q9QUQ5;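 active = B-score over 3 SD under the library average, no early fluorescence shift, positive overall ratio signal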
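System: stable TRPC4beta/mu-opioid receptor HEK293 cells; Dosing: single-point compound dosing; Measured by: Fluo4 Ca2+ flux fluorescence; Read-out basis: per-well B score of integrated baseline-normalized Fluo4 ratio.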
TRPC4 potent: allosterically enhances the mouse TRPC4 cation channel; Q9QUQ5; HEK293 TRPC4beta/mu-opioid, DAMGO EC20, Fluo-4 Ca2+ flux; active compounds read high; B-score at 10 µM; hit rate 0.42% among 310,000;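 active = B-score of calcium response area above 5 SD of library B-scores, with initial fluorescence ratio within 5 SD of library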
TRPC6 act: activates the mouse TRPC6 cation channel. Q61143. HEK293-TRPC6 membrane potential dye fluorescence; active compounds read high. B-score at 10 µM. hit rate 0.13% among 310,000;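 active = B-score of the integrated fluorescence ratio above library mean plus 3 SD, and starting fluorescence ratio within library mean plus 5 SD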;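 also: higher score means more depolarization so channel activation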
Target sequence (Q61143 whole entry, looked up): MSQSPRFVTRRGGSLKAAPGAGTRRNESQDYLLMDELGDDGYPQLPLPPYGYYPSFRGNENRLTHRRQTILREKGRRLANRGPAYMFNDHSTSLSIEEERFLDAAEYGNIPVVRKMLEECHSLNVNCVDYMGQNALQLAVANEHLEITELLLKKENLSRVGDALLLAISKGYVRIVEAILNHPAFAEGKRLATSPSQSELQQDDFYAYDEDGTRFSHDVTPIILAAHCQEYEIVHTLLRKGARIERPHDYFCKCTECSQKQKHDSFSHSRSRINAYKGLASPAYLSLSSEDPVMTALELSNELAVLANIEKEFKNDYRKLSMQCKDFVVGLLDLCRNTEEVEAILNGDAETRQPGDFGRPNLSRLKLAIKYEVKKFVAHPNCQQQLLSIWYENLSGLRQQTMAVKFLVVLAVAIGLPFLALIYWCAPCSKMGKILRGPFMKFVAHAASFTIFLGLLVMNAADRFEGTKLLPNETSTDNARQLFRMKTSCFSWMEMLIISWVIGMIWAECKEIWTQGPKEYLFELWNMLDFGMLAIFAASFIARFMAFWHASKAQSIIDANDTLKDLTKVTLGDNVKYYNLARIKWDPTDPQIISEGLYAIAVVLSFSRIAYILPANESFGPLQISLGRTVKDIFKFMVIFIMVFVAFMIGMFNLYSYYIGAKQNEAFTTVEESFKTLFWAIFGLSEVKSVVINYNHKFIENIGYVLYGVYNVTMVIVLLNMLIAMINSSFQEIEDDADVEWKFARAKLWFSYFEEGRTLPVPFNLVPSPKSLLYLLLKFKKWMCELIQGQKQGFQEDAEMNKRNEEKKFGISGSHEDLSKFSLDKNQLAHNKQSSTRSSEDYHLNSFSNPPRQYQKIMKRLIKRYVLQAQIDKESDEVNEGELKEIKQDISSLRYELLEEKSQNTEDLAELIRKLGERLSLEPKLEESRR
TRPC4 act: TRPC4 (mouse) channel activation. HEK293 TRPC4beta/mu-opioid, Fluo4 calcium fluorescence; active compounds read high. B-score at 10 µM. hit rate 0.49% among 310,000;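 active = B-score above 5 SD of library B-scores, and initial fluorescence ratio not above library mean plus 5 SD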;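 also: positive B-score marks a calcium rise read as TRPC4 activation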
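Assay system – TRPC4beta and mu-opioid receptor HEK293 stable cells · Measured by – Fluo4 fluorescence, kinetic · Schedule – dye loading 45 min room temperature, 110 s kinetic read · Read-out – B-scored integrated calcium fluorescence ratio · Controls – buffer and maximal DAMGO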
TRPC6 inhibitor: mouse TRPC6 channel inhibition; hit rate 1.1% among 310,000; B-score at 10 µM; HEK293-TRPC6, membrane potential dye, ACh-evoked depolarization; active compounds read low; AID 2553; Q61143;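 active = B-score under library mean minus 3 SD, initial fluorescence not abnormally high, positive integrated signal ratio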;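 also: B-score derived from integrated fluorescence ratio over the kinetic read; more negative B-score means stronger inhibition of depolarization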
A number is an active result.

Screening COc1cccc(OCc2cc(C(=O)N3CCN(C)C(c4ccccc4)C3)no2)c1 (stereo unspecified) returned TRPC4 inh inactive, TRPC4 potent 15, TRPC6 act inactive, TRPC4 act inactive and TRPC6 inhibitor inactive.
`O=C1/C(=C/c2cccc(O)c2)SC(=S)N1CC1CCCO1` (stereo unspecified) gave TRPC4 inh inactive, TRPC4 potent inactive, TRPC6 act inactive, TRPC4 act inactive and TRPC6 inhibitor inactive.
Screening CN1CCc2c(sc(NC(=O)c3ccc(S(=O)(=O)N4CCCC4)cc3)c2C(N)=O)C1 returned TRPC4 inh inactive, TRPC4 potent inactive, TRPC6 act inactive, TRPC4 act inactive and TRPC6 inhibitor -6.
`CC(=O)Oc1cc2oc(=O)cc(C)c2cc1Cl` gave TRPC4 inh inactive, TRPC4 potent inactive, TRPC6 act inactive, TRPC4 act inactive and TRPC6 inhibitor inactive.
`COCCNC(=O)c1ccc2c(Cl)c3c(nc2c1)CCC3` gave TRPC4 inh inactive, TRPC4 potent inactive, TRPC6 act inactive, TRPC4 act inactive and TRPC6 inhibitor inactive.
`Cc1ccc(S(=O)(=O)NCC(=O)NCC2CCCCC2)cc1C` gave TRPC4 inh inactive, TRPC4 potent inactive, TRPC6 act inactive, TRPC4 act inactive and TRPC6 inhibitor inactive.
CCOC(=O)C1(CC2CCCCO2)CCN(Cc2cc(F)ccc2-n2cccn2)CC1 (stereo unspecified) was read as TRPC4 inh inactive, TRPC4 potent inactive, TRPC6 act inactive, TRPC4 act 91 and TRPC6 inhibitor inactive.
For COc1cccc(CN2CCN(C3CCN(c4ccccc4F)CC3)CC2CCO)c1 (stereo unspecified) the results were TRPC4 inh -5, TRPC4 potent inactive, TRPC6 act inactive, TRPC4 act inactive and TRPC6 inhibitor inactive.
Screening Fc1ccc(-[n+]2nc(Nc3ccccc3)sc2-c2c(Cl)cccc2Cl)cc1 returned TRPC4 inh inactive, TRPC4 potent inactive, TRPC6 act inactive, TRPC4 act 55 and TRPC6 inhibitor inactive.
CC(C)c1ccc(NC(=O)N(CCc2nc3ccccc3[nH]2)C2CCCC2)cc1 was read as TRPC4 inh -7, TRPC4 potent inactive, TRPC6 act inactive, TRPC4 act 75 and TRPC6 inhibitor inactive.
For O=C(CN1C(=O)C2CC=CCC2C1=O)Nc1ccc(S(=O)(=O)N2CCOCC2)cc1 (stereo unspecified) the results were TRPC4 inh inactive, TRPC4 potent inactive, TRPC6 act inactive, TRPC4 act inactive and TRPC6 inhibitor inactive.
`CC1=CC(C)(C)N(C(=O)CCl)c2cc(C)ccc21` gave TRPC4 inh inactive, TRPC4 potent inactive, TRPC6 act inactive, TRPC4 act inactive and TRPC6 inhibitor inactive.
CN1CCN(C(c2ccc(F)cc2)c2nnnn2Cc2cccs2)CC1 (stereo unspecified) was read as TRPC4 inh inactive, TRPC4 potent inactive, TRPC6 act inactive, TRPC4 act inactive and TRPC6 inhibitor inactive.
CCOC(=O)C1(Cc2cccc(OC)c2)CCN(CC2CC=CCC2)CC1 (stereo unspecified) was read as TRPC4 inh -5, TRPC4 potent inactive, TRPC6 act inactive, TRPC4 act inactive and TRPC6 inhibitor inactive.
`CCn1cc[n+](C)c1P(c1ccccc1)c1ccccc1` gave TRPC4 inh -5, TRPC4 potent inactive, TRPC6 act inactive, TRPC4 act 51 and TRPC6 inhibitor inactive.
`CC(=O)c1ccc(N2CCN(C(=O)CCS(=O)(=O)c3ccc4c(c3)NC(=O)CS4)CC2)cc1` gave TRPC4 inh inactive, TRPC4 potent 17, TRPC6 act inactive, TRPC4 act inactive and TRPC6 inhibitor inactive.
Screening Cc1ccccc1-n1c(SCc2cccc(F)c2)nc2[nH]ncc2c1=O returned TRPC4 inh inactive, TRPC4 potent 13, TRPC6 act inactive, TRPC4 act inactive and TRPC6 inhibitor inactive.
For O=C(O)c1ccc(S(=O)(=O)c2ccc3c(c2)C(=O)N(Cc2ccco2)C3=O)cc1 the results were TRPC4 inh inactive, TRPC4 potent inactive, TRPC6 act inactive, TRPC4 act inactive and TRPC6 inhibitor inactive.
Screening Cc1ccc(C(=O)OCCN2CCN(c3ncc(C(F)(F)F)cc3Cl)CC2)cc1 returned TRPC4 inh inactive, TRPC4 potent 16, TRPC6 act inactive, TRPC4 act inactive and TRPC6 inhibitor inactive.
Oc1ccccc1Nc1nc(NCc2ccccc2)c2ccccc2n1 was read as TRPC4 inh inactive, TRPC4 potent inactive, TRPC6 act inactive, TRPC4 act inactive and TRPC6 inhibitor inactive.
Screening CCN(C(=O)c1c(-c2ccccc2Cl)noc1C)C1CCCCC1 returned TRPC4 inh -6, TRPC4 potent inactive, TRPC6 act inactive, TRPC4 act inactive and TRPC6 inhibitor inactive.
`Cc1ccc(N2C(SCC(=O)O)=NC(=Nc3cccc(C)c3)C23CCCC3)cc1` gave TRPC4 inh inactive, TRPC4 potent inactive, TRPC6 act inactive, TRPC4 act inactive and TRPC6 inhibitor inactive.
Screening CCOC(=O)C1CCCN(C(=O)CCn2nnnc2CN2CCOCC2)C1 (stereo unspecified) returned TRPC4 inh inactive, TRPC4 potent 10, TRPC6 act inactive, TRPC4 act inactive and TRPC6 inhibitor inactive.
`C=CCOc1cccc(C(=O)/C=C2/C(=O)Nc3ccccc32)c1` gave TRPC4 inh inactive, TRPC4 potent inactive, TRPC6 act inactive, TRPC4 act inactive and TRPC6 inhibitor inactive.
Screening COc1ccc(C)cc1S(=O)(=O)Nc1ccc(F)c(Cl)c1 returned TRPC4 inh inactive, TRPC4 potent 10, TRPC6 act inactive, TRPC4 act inactive and TRPC6 inhibitor inactive.
CCN1CCN(C(=O)N(CC(=O)Nc2ccc(C(N)=O)cc2)S(=O)(=O)c2ccc(C)cc2)CC1 was read as TRPC4 inh -6, TRPC4 potent inactive, TRPC6 act inactive, TRPC4 act inactive and TRPC6 inhibitor inactive.
`COc1ccc(CN2CCc3c([nH]c4ccccc34)C2)c(OC)c1C` gave TRPC4 inh inactive, TRPC4 potent inactive, TRPC6 act inactive, TRPC4 act inactive and TRPC6 inhibitor inactive.
CCCCN(C(=O)Cn1nnc2ccccc21)C(C(=O)NCCOC)c1ccc(OC)cc1 (stereo unspecified) was read as TRPC4 inh inactive, TRPC4 potent inactive, TRPC6 act inactive, TRPC4 act inactive and TRPC6 inhibitor inactive.
Screening CC(Nc1nc(-c2ccccc2O)nc2ccccc12)c1ccccc1 (stereo unspecified) returned TRPC4 inh inactive, TRPC4 potent inactive, TRPC6 act inactive, TRPC4 act inactive and TRPC6 inhibitor inactive.
Cc1cccc(C)c1OCCCCN1CCNCC1 was read as TRPC4 inh inactive, TRPC4 potent inactive, TRPC6 act inactive, TRPC4 act inactive and TRPC6 inhibitor inactive.
For CCOC(=O)c1cnn(-c2nc(-c3cccc(F)c3)cs2)c1C(F)(F)F the results were TRPC4 inh inactive, TRPC4 potent inactive, TRPC6 act inactive, TRPC4 act inactive and TRPC6 inhibitor inactive.
`CCCS(=O)(=O)c1c(S(=O)(=O)CCC)c2ccc(C(N)=O)cn2c1C(=O)OC` gave TRPC4 inh inactive, TRPC4 potent inactive, TRPC6 act inactive, TRPC4 act inactive and TRPC6 inhibitor inactive.
CCc1ccc(NC(=S)NC2CC3CCCC(C2)N3Cc2ccccc2)cc1 (stereo unspecified) was read as TRPC4 inh inactive, TRPC4 potent inactive, TRPC6 act inactive, TRPC4 act 51 and TRPC6 inhibitor inactive.
